Data from ChEMBL document CHEMBL4196238, “Synthesis and Antiviral Evaluation of Carbocyclic Nucleoside Analogs of Nucleoside Reverse Transcriptase Translocation Inhibitor MK-8591 (4'-Ethynyl-2-fluoro-2'-deoxyadenosine)” (J Med Chem, 2018).

Columns and labels:
[1] = system: Human immunodeficiency virus 1; experiment: Antiviral activity against HIV1 infected in human PBMC incubated for 24 hrs in presence of 10% NHS by GFP based single cycle HIV replication assay; format: functional, organism-based; conditions: Human immunodeficiency virus 1, PBMC
How it was run: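 Human PBMCs infected with wild-type HIV-1 were tested in a single-cycle HIV replication assay containing 10% normal human serum (NHS), and IC50 values were determined.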

[2] = Cytotoxicity in human MT4 cells expressing GFP assessed as reduction in cell viability incubated for 48 hrs by cell-titer-Glo luminescent cell viability assay; format: cell-based
How it was run: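 CC50 values were determined in the MT4 cell line under 10% NHS conditions.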

[3] = AUC (0 to infinity) in Sprague-Dawley rat at 1 mg/kg, iv; format: ADME, organism-based; set-up: dose 1 mg/kg, time infinity, route intravenous; conditions: in vivo
How it was run: (§1)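 Male Sprague–Dawley rats were dosed intravenously at 1 mg/kg or orally at 2 mg/kg, and pharmacokinetic parameters were derived from plasma data for each route.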

[4] = Oral bioavailability in Sprague-Dawley rat at 2 mg/kg; format: ADME, organism-based; conditions: in vivo; how it was run: as §1
[5] = Clearance in Sprague-Dawley rat at 1 mg/kg, iv; format: ADME, organism-based; conditions: in vivo; how it was run: as §1
[6] = Half life in Sprague-Dawley rat at 1 mg/kg, iv; format: ADME, organism-based; conditions: in vivo; how it was run: as §1
[7] = AUC (0 to infinity) in Sprague-Dawley rat at 2 mg/kg, po; format: ADME, organism-based; set-up: dose 2 mg/kg, time infinity, route oral; conditions: in vivo; how it was run: as §1
[8] = Half life in human CD4+ CEM cells at 0.1 to 10 uM by HPLC method; format: ADME, cell-based, CCRF-CEM
[9] = target: Human immunodeficiency virus type 1 reverse transcriptase (Human immunodeficiency virus 1, UniProt Q72547); experiment: Inhibition of full-length wild-type HIV1 reverse transcriptase expressed in Escherichia coli BL21(DE3) pre-incubated for 30 mins before addition of template/primer substrate and measured after 90 mins
[10] = AUC (0 to infinity) in Sprague-Dawley rat at 5 mg/kg, po; format: ADME, organism-based; set-up: dose 5 mg/kg, time infinity, route oral; conditions: in vivo
[11] = Oral bioavailability in Sprague-Dawley rat at 5 mg/kg; format: ADME, organism-based; conditions: in vivo

SMILES | IC50 [1] [µM] | CC50 at 48 h [2] [µM] | IC50 [9] [µM] | other results
C#C[C@@]1(CO[P@@](=O)(N[C@@H](C)C(=O)OC(C)C)Oc2ccccc2)C[C@H](n2cnc3c(OCC)nc(N)nc32)C[C@H]1O | 0.382 | > 4.2 | – | –
C#C[C@]1(CO)C[C@@H](n2cnc3c(=O)[nH]c(N)nc32)C[C@@H]1O | 0.024 | > 42 | – | AUC(0-inf) [3]: 1820 nM·h; bioavailability [4]: 91%; clearance [5]: 1.94 L/h/kg; half-life [6]: 9.8 h; AUC(0-inf) [7]: 3300 nM·h
C#C[C@@]1(CO)C[C@H](n2cnc3c(=O)[nH]c(N)nc32)C[C@H]1O | > 2.1 | > 42 | – | –
C#C[C@]1(CO[P@@](=O)(N[C@@H](C)C(=O)OC(C)C)Oc2ccccc2)C[C@@H](n2cnc3c(OCC)nc(N)nc32)C[C@@H]1O | 0.003 | > 42 | – | –
C#C[C@]1(COP(=O)(O)OP(=O)(O)OP(=O)(O)O)O[C@@H](n2cnc3c(N)nc(F)nc32)C[C@@H]1O | – | – | – | half-life at up to 10 µM [8]: > 120 h
N#CC1(CO)CC(n2cnc3c(N)nc(F)nc32)CC1O (racemic) | > 2.1 | > 42 | – | –
C#CC1(COP(=O)(O)OP(=O)(O)OP(=O)(O)O)CC(n2cc(C)c(=O)[nH]c2=O)CC1O (racemic) | – | – | 0.114 | –
Cc1cn(C2CC(O)C(C#N)(CO)C2)c(=O)[nH]c1=O (racemic) | > 2.1 | > 42 | – | –
C#CC1(COP(=O)(O)OP(=O)(O)OP(=O)(O)O)CC(n2cnc3c(N)nc(Cl)nc32)CC1O (racemic) | – | – | 20.2 | –
N#CC1(CO)CC(n2cnc3c(=O)[nH]c(N)nc32)CC1O (racemic) | 1.15 | > 42 | – | –
C#CC1(CO)CC(n2cnc3c(=O)[nH]c(N)nc32)CC1O (racemic) | 0.033 | > 42 | – | –
Cc1cn(C2CC(O)C(C#N)(COP(=O)(O)OP(=O)(O)OP(=O)(O)O)C2)c(=O)[nH]c1=O (racemic) | – | – | 0.523 | –
C#CC1(COP(=O)(O)OP(=O)(O)OP(=O)(O)O)CC(n2cnc3c(N)nc(F)nc32)CC1O (racemic) | – | – | 3.46 | –
C#CC1(CO)CC(n2cc(C)c(=O)[nH]c2=O)CC1O (racemic) | > 2.1 | > 42 | – | –
C#CC1(CO)CC(n2cnc3c(N)nc(Cl)nc32)CC1O (racemic) | 0.232 | > 42 | – | –
C#CC1(CO)CC(n2cnc3c(N)nc(F)nc32)CC1O (racemic) | 0.201 | > 42 | – | –
N#CC1(COP(=O)(O)OP(=O)(O)OP(=O)(O)O)CC(n2cnc3c(=O)[nH]c(N)nc32)CC1O (racemic) | – | – | 0.444 | –
C#CC1(COP(=O)(O)OP(=O)(O)OP(=O)(O)O)CC(n2cnc3c(=O)[nH]c(N)nc32)CC1O (racemic) | – | – | 0.324 | –
C#C[C@]1(CO)O[C@@H](n2cnc3c(N)nc(F)nc32)C[C@@H]1O [ISLATRAVIR] | 0.00021 | > 4.2 | – | AUC(0-inf) [3]: 780 nM·h; AUC(0-inf) [10]: 5000 nM·h; bioavailability [11]: > 100%; clearance [5]: 4.32 L/h/kg; half-life [6]: 0.7 h
Nc1ccn([C@@H]2CS[C@H](COP(=O)(O)OP(=O)(O)OP(=O)(O)O)O2)c(=O)n1 [LAMIVUDINE TRIPHOSPHATE] | – | – | 0.015 | –
Nc1ccn([C@@H]2CS[C@H](CO)O2)c(=O)n1 [LAMIVUDINE] | 0.171 | > 42 | – | –
